NadD block = NadD (S. aureus) enzyme inhibition; 360,000 tested, 0.78% active; inhibition, % at 20 µM; purified NadD enzyme, colorimetric absorbance read-out; AID 602399; in the data active means inhibition above about 26%
VIM-2 inh = blocks Pseudomonas aeruginosa VIM-2 metallo-beta-lactamase. purified VIM-2, nitrocefin hydrolysis, epi-absorbance fluorescence. inhibition, % at 5.6 µM. 290,000 tested, 0.89% active. AID 1527;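 active means inhibition above the mean of all tested compounds plus 3 SD, cutoff set per screening run, cut at about 7.5% in these data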;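 further: red hydrolysis product quenches plate fluorescence so inhibitors raise well fluorescence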
IMP-1 inh-1 = blocks Pseudomonas aeruginosa IMP-1 metallo-beta-lactamase | purified IMP-1, nitrocefin hydrolysis, epi-absorbance fluorescence | inhibition, % at 5.6 µM | 290,000 tested, 0.45% active;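 active means inhibition above the mean plus 3 SD of all compounds in the same screening run, cut at about 4.5% in these data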
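System: purified IMP-1; amount: IMP-1 0.2 nM before substrate addition; compound: single dose, 5.6 µM; times: 25 °C, 15 min preincubation, 25 min reaction; signal: Epi-absorbance via hydrolysed-nitrocefin quenching of white-plate fluorescence, 480/530 nm, EDTA stop; benchmarks: DMSO with and without IMP-1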
HCV core dimer = blocks dimerization of HCV core protein. AID 1899. inhibition, % at 5 µM. TR-FRET GST/Flag-core106 dimerization, 1536-well. 300,000 tested, 0.33% active;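 active means inhibition above the mean of all tested compounds plus 3 SD, set per screening campaign, cut at about 45% in these data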
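Assay system: tagged HCV core106 pair (GST and Flag); medium: KF-containing HEPES buffer, pH 7.45, DTT, CHAPS, BSA; also added: Eu donor and XL665 acceptor anti-tag antibodies; dosing: 5 µM single dose; timing: compound-protein-antibody incubation 4 h at 22.5 °C; signal: TR-FRET 671 and 617 nm emission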
IMP-1 inh-2 = selectivity counter-screen for VIM-2 inhibitors: IMP-1 metallo-beta-lactamase inhibitors. 1,300 tested, under 10 active. AID 1856. shares compounds with VIM-2 inh. inhibition, % at 5.6 µM. purified IMP-1, nitrocefin hydrolysis, epi-absorbance fluorescence; call rule not given here
VIM-2 FRET inh = counter-screen for VIM-2 inhibitors: epi-absorbance artifacts via FRET; shares compounds with VIM-2 inh; purified VIM-2, CCF2 FRET substrate hydrolysis; 1,300 tested, 23% active; inhibition, % at 5.6 µM; AID 1857;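 active means inhibition above the mean of all tested compounds plus 3 SD, cut at about 19% in these data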
TEM-1 inh = selectivity counter-screen for VIM-2 inhibitors: E. coli TEM-1 inhibitors; shares compounds with VIM-2 inh; Purified TEM-1, nitrocefin hydrolysis, epi-absorbance fluorescence; inhibition, % at 5.6 µM; 1,300 tested, 3% active; AID 1866;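 active means inhibition above that campaign's mean inhibition plus 3 SD, cut at about 0.46% in these data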
Target sequence (P62593 whole entry, looked up): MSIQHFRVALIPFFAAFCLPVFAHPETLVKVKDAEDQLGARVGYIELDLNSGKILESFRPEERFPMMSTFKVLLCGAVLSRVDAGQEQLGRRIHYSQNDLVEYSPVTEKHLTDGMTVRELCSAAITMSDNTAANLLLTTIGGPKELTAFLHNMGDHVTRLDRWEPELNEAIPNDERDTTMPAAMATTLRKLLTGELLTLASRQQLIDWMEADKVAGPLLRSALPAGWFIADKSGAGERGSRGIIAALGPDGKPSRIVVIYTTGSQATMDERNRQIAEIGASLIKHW
VIM-2 inh conf = confirmation of P. aeruginosa VIM-2 metallo-beta-lactamase inhibitors. shares compounds with VIM-2 inh. purified VIM-2, nitrocefin hydrolysis, epi-absorbance. inhibition, % at 5.6 µM. 1,300 tested, 96% active. AID 2187;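 active means inhibition of the VIM-2 beta-lactamase enzyme above about 11% from the earlier first-round screen, limit read from the data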
Hits are given with their value; – = inactive; · = no result given. Shown are actives, neighbours in structure and some others; about 1.9% of the full set was active somewhere.

SMILES	NadD block	VIM-2 inh	IMP-1 inh-1	HCV core dimer	IMP-1 inh-2	VIM-2 FRET inh	TEM-1 inh	VIM-2 inh conf
O=C(Nc1ccc(Cl)cc1)c1nc[nH]c1C(=O)Nc1ccccc1F	–	·	·	·	·	·	·	·
CCCCn1c(SCC(=O)NC2CC2)nc2cc(C(=O)OC)ccc2c1=O	–	·	·	·	·	·	·	·
O=C(O)c1c(C(=O)O)c(-c2ccc(Br)cc2)n2c1CSC2	–	43.2	–	–	–	68.0	–	50.2
C/C(=N\O)c1noc(C)c1C(=O)Nc1nccs1	–	12	–	–	·	·	·	·
CC(=O)Nc1ccc(Oc2nc(C(F)(F)F)nc3ccccc23)cc1	–	21	–	–	–	–	–	30
CCOc1ccccc1NC(=O)CSc1nc2nc(-c3cccs3)cc(C(F)(F)F)c2c(=O)[nH]1	–	–	–	–	·	·	·	·
CC(=O)Nc1nnc(CCS(=O)(=O)c2ccc(C)cc2)s1	–	·	·	–	·	·	·	·
Oc1ccc(Nc2nc(N3CCCC3)c3ccccc3n2)cc1	–	30.8	–	–	–	–	–	49.2
CCOc1ccc(N2CC(NC(=O)c3ccc4ccccc4c3)CC2=O)cc1 (stereo not drawn)	–	·	·	–	·	·	·	·
COc1ccc(-c2c[n+]3c4n2CCCCC4=C(c2ccc(Br)cc2)C3)cc1	–	14	–	–	–	–	2.5	13
CCc1ccc2c(c1)NC(=O)C2(C)Cc1ccc(C(F)(F)F)o1 (stereo not drawn)	–	·	·	·	·	·	·	·
S=c1[nH]nc(-c2ccc(Cl)cc2)n1CCCN1CCOCC1	–	8.4	–	–	·	·	·	·
Cc1ccc(-c2nc3s/c(=C\c4ccco4)c(=O)n3n2)cc1	–	–	–	–	·	·	·	·
Cn1c(C(=O)NCC2CCCO2)cc2c(=O)n(C)c3ccccc3c21 (stereo not drawn)	–	15	–	–	–	–	–	20
O=P(O)(O)c1ccccc1OCc1ccccc1	–	55	–	–	–	81	–	68
O=C(Nc1cc(S(=O)(=O)N2CCOCC2)ccc1O)c1ccc(S(=O)(=O)N2CCCCC2)cc1	–	·	·	·	·	·	·	·
O=C(O)C(Cc1c[nH]c2ccccc12)NS(=O)(=O)c1ccccc1 (stereo not drawn)	–	–	–	–	·	·	·	·
CCOc1ccc([C@@H]2CC=C(C(=O)O)CN2S(=O)(=O)c2ccc(C)cc2)cc1	–	·	·	–	·	·	·	·
Cc1nn2c(-c3ccc(S(=O)(=O)N4CCN(C)CC4)o3)nnc2c2ccccc12	–	24	–	–	–	–	–	34
Cc1cc(C)nc(Nc2cccc(Cl)c2)n1	–	–	–	·	·	·	·	·
CCOC(=O)N1CCN(C(=O)c2cc3c(=O)n4cccc(C)c4nc3s2)CC1	–	16.2	–	–	–	–	–	23.7
CCOCCCn1c(=N)c(C(=O)NCCN2CCOCC2)cc2c(=O)n3cccc(C)c3nc21	–	–	–	–	·	·	·	·
COc1ccc(/C=N/NC(=S)Nc2cccc(C(=O)O)c2)cc1OC	–	13	–	–	–	–	–	–
CSc1nc(NCCCN(C)C)c2c3c(sc2n1)CN(C)CC3	·	25	–	·	–	–	–	37
CCCCn1c(-c2sccc2C)n[nH]c1=S	–	39	–	–	–	67	–	50
SMILES	NadD block	VIM-2 inh	IMP-1 inh-1	HCV core dimer	IMP-1 inh-2	VIM-2 FRET inh	TEM-1 inh	VIM-2 inh conf
CC(C)(C)NS(=O)(=O)c1ccc(NC(=O)c2cc(-c3ccccc3)nc3ccccc23)cc1	–	–	–	–	·	·	·	·
Cc1[nH]nc2c1C(c1ccc(F)cc1)C(C#N)=C(N)O2 (stereo not drawn)	–	–	–	–	·	·	·	·
COc1ccc(-c2ccc(CNCc3ccccn3)o2)cc1Cl	·	55.5	–	–	–	–	–	67.3
CCc1cc2c(CN3CCN(CC)CC3)cc(=O)oc2cc1O	–	21	–	–	–	–	–	25
Oc1ccc2ccccc2c1-c1sc(Nc2ccccc2)n[n+]1-c1ccc(F)cc1	–	17	–	–	4.9	–	1.3	8.2
O=C(NC(=S)Nc1ccccc1N1CCCC1)c1ccco1	–	12	–	–	–	36	–	19
CC1CCCN(c2c3c(nc4ccccc24)CCCC3)C1 (stereo not drawn)	–	13	–	–	–	–	–	21
O=C(NC(=S)Nc1ccccc1N1CCCC1)c1ccccc1Br	–	17	–	–	–	–	–	–
Cc1c(C)c2c(OCC(=O)N[C@@H](C)C(=O)O)cc3c(c2oc1=O)CCC(C)(C)O3	–	46	–	–	–	70	–	53
CCOc1ccccc1Nc1nc(-c2sc(NC(=O)c3ccccc3)nc2C)cs1	·	–	–	–	·	·	·	·
CCCc1cc(NCCCCO)n2c(nc3ccccc32)c1C#N	–	–	–	–	·	·	·	·
CN(C)c1ccc(/C=C2\C(=N)N3N=C(CC(=O)N4CCCCC4)SC3=NC2=O)cc1	–	13	–	–	–	29	–	18
CCc1nnc2c(N(C)C)nc3ccccc3n12	–	16.3	–	–	–	–	–	31.2
CC(C)c1nnc(NC(=O)Cc2cccs2)s1	–	–	–	–	·	·	·	·
O=C(CCN1CCOCC1)NNC(=O)c1ccc([N+](=O)[O-])cc1[N+](=O)[O-]	–	·	·	·	·	·	·	·
CCOC(=O)CN1N=C(c2ccc(Cl)cc2)CCC1=O	–	–	–	–	·	·	·	·
CCOc1cccc(C(=O)N/N=C/c2coc3ccccc3c2=O)c1	–	–	5.5	–	·	·	·	·
Cc1ccc2nc3c(c(Nc4ccc(O)cc4)c2c1)CCC3	–	19	–	–	–	–	–	32
O=C(CCN1C(=O)CSc2ccccc21)Nc1ccc(OC(F)(F)F)cc1	–	·	·	·	·	·	·	·
O=C(COC(=O)COc1ccccc1)NCCC1=CCCCC1	–	·	·	·	·	·	·	·
COc1ccc(/C=N/Nc2cc(C)nc3ccccc23)cc1	–	–	–	–	·	·	·	·
COc1ccccc1CNS(=O)(=O)c1cc(-c2cc(C)no2)ccc1C(C)C	–	–	–	–	·	·	·	·
CCN1CCN(c2ccc(NC(=O)COc3ccccc3Cl)cc2)CC1	–	13.6	–	–	–	–	–	30.8
CCN(CC)CCNC(=O)CCN1N=C(c2ccccc2)CCC1=O	–	–	–	–	·	·	·	·
O=C(CN1CCN(c2ccccc2F)CC1)N1CCc2ccccc21	–	–	–	–	·	·	·	·
CC1CCCN(CCCNC(=O)c2cc3c(Cl)nc4ccccc4c3s2)C1 (stereo not drawn)	–	19.4	–	–	–	–	–	31.0
CCOC(=O)c1cnc2ccc(OCC)cc2c1NCCCN1CCOCC1	–	32	–	–	–	–	–	45
